Reference: ChEMBL document CHEMBL1667727, “Sesquiterpenes from Chloranthus japonicus” (J Nat Prod, 2011)

Experiments:
Assay type in all cases: functional, cell-based
HepG2 = assay: Cytotoxicity against human HepG2 cells by MTT assay
Summary of the method: (§1)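 In vitro cytotoxicity testing against a panel of eight cultured human tumor lines. Tissue origins: Lovo (colorectal cancer), Hepg2 (hepatoma), OSRC-2 (renal carcinoma), A549 (lung epithelial carcinoma), SKOV3 (ovarian carcinoma), HeLa (cervical cancer), MCF-7 (breast cancer) and SGC-7901 (gastric adenocarcinoma).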

OS-RC-2 = assay: Cytotoxicity against human OS-RC2 cells by MTT assay; summary of the method: as §1
A549 = assay: Cytotoxicity against human A549 cells by MTT assay; summary of the method: as §1
SK-OV-3 = assay: Cytotoxicity against human SKOV3 cells by MTT assay; summary of the method: as §1
HeLa = assay: Cytotoxicity against human HeLa cells by MTT assay; summary of the method: as §1
MCF7 = assay: Cytotoxicity against human MCF7 cells by MTT assay; summary of the method: as §1
SGC-7901 = assay: Cytotoxicity against human SGC7901 cells by MTT assay; summary of the method: as §1
LoVo = assay: Cytotoxicity against human LoVo cells by MTT assay; summary of the method: as §1

Measured: IC50

C=C1[C@H]2C[C@H]2[C@]2(C)C[C@]3(O[C@@H]4O[C@H](CO)[C@@H](O)[C@H](O)[C@H]4O)OC(=O)C(C)=C3C[C@@H]12 [CHLORAJAPOSIDE]
> 10 µM: all assays above

CC1=C2C[C@@H]3[C@@](C)(C[C@]2(O)OC1=O)[C@H](O)CC[C@@]3(C)O [CHLORAEUDOLIDE]
> 10 µM: all assays above

CC1=C2C[C@@H]3[C@@](C)(C[C@@H]2OC1=O)[C@@H]1C[C@@H]1[C@]3(O)CO [CHLORAJAPOLIDE D]
> 10 µM: all assays above

CC1=C2[C@@H]3O[C@H](O)C4=C3[C@@](C)(C[C@@H]2OC1=O)[C@@H]1C[C@H]41 [CHLORAJAPOLIDE B]
> 10 µM: all assays above

CC1=C2[C@H](O)C3=C(C=O)[C@H]4C[C@H]4[C@]3(C)C[C@@H]2OC1=O [CHLORAJAPOLIDE A]
> 10 µM: all assays above

CO[C@@]12OC(=O)C(CO)=C1C[C@H]1[C@H](COC(C)=O)[C@H]3C[C@H]3[C@]1(C)[C@@H]2O [CHLORAJAPOLIDE E]
> 10 µM: all assays above

CC1=C2CC3=C(CO)[C@H]4C[C@H]4[C@]3(C)C[C@@H]2OC1=O [CHLORAJAPOLIDE C]
> 10 µM: all assays above

C/C=C(\C)C(=O)OC[C@@]1(O)C2[C@@H](O)C3=C(COC(=O)CCC(=O)OC)C(=O)O[C@@]34[C@@H]3C5=C(C[C@H]4[C@@]2(C)[C@@H]2C[C@@H]21)[C@H]1C[C@H]1[C@]5(C)[C@@H](O)C(=O)/C3=C(/C)C(=O)OC (some centres undefined) [CHLORAJAPONOL]
> 10 µM: all assays above
